For four compounds, MIC and zone of inhibition results are on record in ChEMBL document CHEMBL1137737, “Synthesis, antimicrobial and cytotoxic activities of 1,3,4-oxadiazoles, 1,3,4-thiadiazoles and 1,2,4-triazoles” (Eur J Med Chem, 2009).

What all share (format): functional
Assay [1] has as its system Bacillus subtilis. Briefly: Antibacterial activity against Bacillus subtilis NCIM 2063 after 24 hrs by microdilution susceptibility method. Conditions: NCIM 2063, 24 h. The essentials: (§1)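 This is a microdilution susceptibility test. Organism suspensions are inoculated into wells holding the dilution series, then incubated at 36 °C for 24 h (bacteria) or 48 h (fungi). MIC is the lowest concentration giving no turbidity, i.e. complete inhibition of visible growth.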
Background: Dilution methods test growth across graded concentrations, often in twofold steps.

The test system of assay [2] is Proteus vulgaris. The experiment in a line: Antibacterial activity against Proteus vulgaris NCIM 2027 after 24 hrs by microdilution susceptibility method. The settings on record: NCIM 2027, 24 h. The gist of the method:
as §1

For assay [3], the system named is Aspergillus niger. The experiment in a line: Antifungal activity against Aspergillus niger NCIM 596 after 48 hrs by microdilution susceptibility method. The settings on record: NCIM 596, 48 h. The gist of the method:
as §1

The test system of assay [4] is Curvularia lunata. The experiment in a line: Antifungal activity against Curvularia lunata NCIM 716 after 48 hrs by microdilution susceptibility method. The settings on record: NCIM 716, 48 h. The essentials:
as §1

The subject of assay [5] is Curvularia lunata. The experiment in a line: Antifungal activity against Curvularia lunata NCIM 716 at 100 ug/disk after 48 hrs by agar disc-diffusion method. The settings on record: NCIM 716, 48 h, read-out: DIZ. The essentials:
(§2)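 Sterile 6 mm filter-paper discs are soaked in compound solution in DMSO and placed on nutrient agar plates already inoculated with each organism. Plates are incubated at 37 °C. The diameter of the growth-inhibition zone is read after 24 h for bacteria and after 48 h for fungi.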
A general note: A growth-free zone around the sample is the usual read-out of agar diffusion tests.

Assay [6] has as its system Proteus vulgaris. Briefly: Antibacterial activity against Proteus vulgaris NCIM 2027 at 200 ug/disk after 24 hrs by agar disc-diffusion method. The settings on record: NCIM 2027, 24 h, read-out: DIZ. The essentials: as §2
Assay [7] deals with Bacillus subtilis. Briefly: Antibacterial activity against Bacillus subtilis NCIM 2063 at 200 ug/disk after 24 hrs by agar disc-diffusion method. Conditions: NCIM 2063, 24 h, read-out: DIZ. The gist of the method:
as §2

Assay [8] relates to Staphylococcus aureus. The experiment in a line: Antibacterial activity against Staphylococcus aureus NCIM 5021 after 24 hrs by microdilution susceptibility method. The settings on record: NCIM 5021, 24 h. The gist of the method:
as §1

Assay [9] deals with Klebsiella pneumoniae. Briefly: Antibacterial activity against Klebsiella pneumoniae NCIM 2957 at 200 ug/disk after 24 hrs by agar disc-diffusion method. The settings on record: NCIM 2957, 24 h, read-out: DIZ. The essentials: as §2
In assay [10] the test system is Staphylococcus aureus. The experiment in a line: Antibacterial activity against Staphylococcus aureus NCIM 5021 at 200 ug/disk after 24 hrs by agar disc-diffusion method. Conditions: NCIM 5021, 24 h, read-out: DIZ. The gist of the method:
as §2

Assay [11] relates to Fusarium solani. The experiment in a line: Antifungal activity against Fusarium solani NCIM 1330 after 48 hrs by microdilution susceptibility method. The settings on record: NCIM 1330, 48 h. The gist of the method: as §1
Assay [12] deals with Klebsiella pneumoniae. Briefly: Antibacterial activity against Klebsiella pneumoniae NCIM 2957 at 100 ug/disk after 24 hrs by agar disc-diffusion method. Conditions: NCIM 2957, 24 h, read-out: DIZ. The gist of the method:
as §2

Assay [13] has as its system Aspergillus niger. The experiment in a line: Antifungal activity against Aspergillus niger NCIM 596 at 200 ug/disk after 48 hrs by agar disc-diffusion method. The settings on record: NCIM 596, 48 h, read-out: DIZ. The essentials: as §2
Assay [14] relates to Aspergillus niger. Briefly: Antifungal activity against Aspergillus niger NCIM 596 at 100 ug/disk after 48 hrs by agar disc-diffusion method. The settings on record: NCIM 596, 48 h, read-out: DIZ. The essentials: as §2
Assay [15] deals with Klebsiella pneumoniae. Briefly: Antibacterial activity against Klebsiella pneumoniae NCIM 2957 after 24 hrs by microdilution susceptibility method. The settings on record: NCIM 2957, 24 h. The gist of the method: as §1
Assay [16] relates to Bacillus subtilis. The experiment in a line: Antibacterial activity against Bacillus subtilis NCIM 2063 at 100 ug/disk after 24 hrs by agar disc-diffusion method. The settings on record: NCIM 2063, 24 h, read-out: DIZ. The essentials: as §2
The test system of assay [17] is Fusarium solani. Briefly: Antifungal activity against Fusarium solani NCIM 1330 at 200 ug/disk after 48 hrs by agar disc-diffusion method. The settings on record: NCIM 1330, 48 h, read-out: DIZ. The gist of the method: as §2
Assay [18] has as its system Curvularia lunata. Briefly: Antifungal activity against Curvularia lunata NCIM 716 at 200 ug/disk after 48 hrs by agar disc-diffusion method. Conditions: NCIM 716, 48 h, read-out: DIZ. The essentials:
as §2

Assay [19] relates to Proteus vulgaris. Briefly: Antibacterial activity against Proteus vulgaris NCIM 2027 at 100 ug/disk after 24 hrs by agar disc-diffusion method. The settings on record: NCIM 2027, 24 h, read-out: DIZ. The essentials: as §2
In assay [20] the test system is Fusarium solani. The experiment in a line: Antifungal activity against Fusarium solani NCIM 1330 at 100 ug/disk after 48 hrs by agar disc-diffusion method. Conditions: NCIM 1330, 48 h, read-out: DIZ. The essentials:
as §2

The subject of assay [21] is Staphylococcus aureus. The experiment in a line: Antibacterial activity against Staphylococcus aureus NCIM 5021 at 100 ug/disk after 24 hrs by agar disc-diffusion method. Conditions: NCIM 5021, 24 h, read-out: DIZ. The gist of the method:
as §2

Converted amounts (≈) assume the structure as drawn.

Take `O=S(=O)(Cc1ccccc1)Cc1nnc(-c2ccccc2Cl)s1`: the minimal inhibitory concentration (MIC) with Bacillus subtilis [1] was 200 µg/mL (≈ 548 µM); against Proteus vulgaris [2], 200 µg/mL (≈ 548 µM); with Aspergillus niger [3], 200 µg/mL (≈ 548 µM); with Curvularia lunata [4], 200 µg/mL (≈ 548 µM); against Staphylococcus aureus [8] it was 100 µg/mL (≈ 274 µM); against Fusarium solani [11], 200 µg/mL (≈ 548 µM). The same compound displayed a minimal inhibitory concentration (MIC) in the assay on Klebsiella pneumoniae [15] of 200 µg/mL (≈ 548 µM). Moreover, the zone of inhibition at 100 µg/disc in the assay on Curvularia lunata [5] came out at 19 mm; with Klebsiella pneumoniae [12], 19 mm; in the assay with Aspergillus niger [14], 16 mm; in the assay on Bacillus subtilis [16], 25 mm; with Proteus vulgaris [19], 18 mm; in the assay with Fusarium solani [20], 20 mm. Also, the zone of inhibition at 100 µg/disc in the assay with Staphylococcus aureus [21] worked out at 26 mm. Also, the zone of inhibition at 200 µg/disc worked out at 22 mm in the assay on Proteus vulgaris [6]; 28 mm in the assay on Bacillus subtilis [7]; 23 mm in the assay on Klebsiella pneumoniae [9]; 29 mm in the assay with Staphylococcus aureus [10]; 19 mm with Aspergillus niger [13]; 23 mm with Fusarium solani [17]. Also, in the assay on Curvularia lunata [18], the zone of inhibition at 200 µg/disc was 21 mm.

Turning to `O=C(N[C@H](CO)[C@H](O)c1ccc([N+](=O)[O-])cc1)C(Cl)Cl` [CHLORAMPHENICOL], the MIC against Bacillus subtilis [1] worked out at 6.25 µg/mL (≈ 19.3 µM); against Proteus vulgaris [2] it was 12.5 µg/mL (≈ 38.7 µM); in the assay with Staphylococcus aureus [8], 6.25 µg/mL (≈ 19.3 µM); with Klebsiella pneumoniae [15], 6.25 µg/mL (≈ 19.3 µM). Moreover, the zone of inhibition at 200 µg/disc in the assay on Proteus vulgaris [6] is 45 mm; in the assay with Bacillus subtilis [7] it was 44 mm; with Klebsiella pneumoniae [9], 42 mm; in the assay with Staphylococcus aureus [10], 41 mm. Also, the zone of inhibition at 100 µg/disc in the assay on Klebsiella pneumoniae [12] came to 37 mm; with Bacillus subtilis [16] it was 38 mm; with Proteus vulgaris [19] it was 42 mm; with Staphylococcus aureus [21], 35 mm.

Consider `O=S(=O)(Cc1ccc(Cl)cc1)Cc1nnc(-c2ccccc2Cl)s1`, for which the MIC against Bacillus subtilis [1] stood at 100 µg/mL (≈ 250 µM); against Proteus vulgaris [2], 200 µg/mL (≈ 501 µM); in the assay with Aspergillus niger [3], 100 µg/mL (≈ 250 µM); in the assay on Curvularia lunata [4], 100 µg/mL (≈ 250 µM); against Staphylococcus aureus [8], 50 µg/mL (≈ 125 µM); against Fusarium solani [11], 100 µg/mL (≈ 250 µM). Moreover, the MIC against Klebsiella pneumoniae [15] amounted to 100 µg/mL (≈ 250 µM). The zone of inhibition at 100 µg/disc in the assay with Curvularia lunata [5] stood at 25 mm; in the assay on Klebsiella pneumoniae [12], 20 mm; in the assay with Aspergillus niger [14], 20 mm; in the assay on Bacillus subtilis [16], 27 mm; with Proteus vulgaris [19] it was 20 mm; in the assay with Fusarium solani [20], 28 mm. Besides, the zone of inhibition at 100 µg/disc in the assay on Staphylococcus aureus [21] was found to be 29 mm. The zone of inhibition at 200 µg/disc was found to be 23 mm with Proteus vulgaris [6]; 31 mm with Bacillus subtilis [7]; 24 mm in the assay with Klebsiella pneumoniae [9]; 33 mm in the assay on Staphylococcus aureus [10]; 23 mm in the assay on Aspergillus niger [13]; 31 mm in the assay with Fusarium solani [17]. For the same compound, the zone of inhibition at 200 µg/disc in the assay with Curvularia lunata [18] was 27 mm.

Turning to `O=S(=O)(Cc1nnc(-c2ccccc2Cl)s1)c1ccc(Cl)cc1`, the MIC in the assay with Bacillus subtilis [1] amounted to 200 µg/mL (≈ 519 µM); in the assay with Proteus vulgaris [2], 400 µg/mL (≈ 1040 µM); in the assay on Aspergillus niger [3], 200 µg/mL (≈ 519 µM); against Curvularia lunata [4], 200 µg/mL (≈ 519 µM); in the assay with Staphylococcus aureus [8], 200 µg/mL (≈ 519 µM); against Fusarium solani [11], 200 µg/mL (≈ 519 µM). In the assay on Klebsiella pneumoniae [15], this compound gave a minimal inhibitory concentration (MIC) of 400 µg/mL (≈ 1040 µM). For the same compound, the zone of inhibition at 100 µg/disc is 19 mm in the assay on Curvularia lunata [5]; 16 mm in the assay with Klebsiella pneumoniae [12]; 17 mm in the assay on Aspergillus niger [14]; 19 mm in the assay on Bacillus subtilis [16]; 19 mm in the assay with Proteus vulgaris [19]; 20 mm in the assay on Fusarium solani [20]. For the same compound, the zone of inhibition at 100 µg/disc with Staphylococcus aureus [21] came to 21 mm. The zone of inhibition at 200 µg/disc in the assay with Proteus vulgaris [6] came to 21 mm; with Bacillus subtilis [7], 23 mm; with Klebsiella pneumoniae [9], 19 mm; in the assay with Staphylococcus aureus [10] it was 23 mm; in the assay with Aspergillus niger [13], 21 mm; in the assay with Fusarium solani [17] it was 24 mm. In the assay with Curvularia lunata [18], the zone of inhibition at 200 µg/disc came out at 22 mm.

The MIC is the least concentration at which growth counts as inhibited.
